Screens from PubChem BioAssay.
AI-2 QS modul: modulators of Vibrio harveyi AI-2 quorum sensing system. Vibrio harveyi JMH597 AI-2 luminescence/OD600 ratio, 9 h; active compounds read low; strain lacks LuxN and CqsS sensors; 0 = neutral-control median. activity change, % at 7.5 µM. 300,000 tested, 0.4% active; in the data active = activity change below about -75%, passing the limit was not always enough;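 also: luminescence divided by OD600 gain over 9 h not by final OD600 alone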
TbMetRS inhib: blocks T. brucei methionyl-tRNA synthetase activity; purified T. brucei MetRS, ATP depletion, Kinase-Glo luminescence; 360,000 tested, 0.4% active; inhibition, % at 11.9 µM;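 active = inhibition above a per-plate cutoff of the control wells' mean inhibition plus 3 SD, cut at about 5.5% in these data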;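 also: 0% = DMSO wells median and 100% = median of wells with control inhibitor compound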
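Dosing: 11.9 µM compound single dose, 0.9% DMSO; Assay system: purified T. brucei MetRS enzyme; Measured by: Kinase-Glo luciferase luminescence reporting remaining unconsumed ATP; Schedule: 15 min plus 2 h at 25 °C.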
MsrA inh: inhibits bovine methionine sulfoxide reductase A; 360,000 tested, 0.75% active; inhibition, % at 15.5 µM; purified bovine MsrA, absorbance read-out; AID 651718;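 also: 0% = vehicle wells with enzyme and 100% = reference inhibitor wells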
MsrA act: bovine methionine sulfoxide reductase A activation; AID 602163; 360,000 tested, 0.3% active; activation, % at 10.6 µM; purified bovine MsrA, absorbance read-out; in the data active = activation above about 7.5%;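 also: 0% = vehicle and 100% = reference activator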
AHR activator: activates the human aryl hydrocarbon receptor; P35869; AHR-responsive luciferase reporter cells, luminescence; activation, % at 5 µM; 320,000 tested, 2.5% active; AID 2796; in the data active = activation above about 47%;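 also: 0% = vehicle wells and 100% = reference agonist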
m5-HT2A agonist: agonists of mouse serotonin 5-HT2A receptor (HTR2A); activation, % at 7.6 µM; CHO-K1 mHTR2A beta-arrestin complementation, luminescence; percent of 30 µM serotonin response; P35363; 360,000 tested, 0.66% active;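 active = activation above a run cutoff, the mean activation of all tested compounds plus 3 SD, cut at about 14% in these data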;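 also: 0% = plate median of compound wells and 100% = 30 µM serotonin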
Target sequence (P35363 whole entry, looked up): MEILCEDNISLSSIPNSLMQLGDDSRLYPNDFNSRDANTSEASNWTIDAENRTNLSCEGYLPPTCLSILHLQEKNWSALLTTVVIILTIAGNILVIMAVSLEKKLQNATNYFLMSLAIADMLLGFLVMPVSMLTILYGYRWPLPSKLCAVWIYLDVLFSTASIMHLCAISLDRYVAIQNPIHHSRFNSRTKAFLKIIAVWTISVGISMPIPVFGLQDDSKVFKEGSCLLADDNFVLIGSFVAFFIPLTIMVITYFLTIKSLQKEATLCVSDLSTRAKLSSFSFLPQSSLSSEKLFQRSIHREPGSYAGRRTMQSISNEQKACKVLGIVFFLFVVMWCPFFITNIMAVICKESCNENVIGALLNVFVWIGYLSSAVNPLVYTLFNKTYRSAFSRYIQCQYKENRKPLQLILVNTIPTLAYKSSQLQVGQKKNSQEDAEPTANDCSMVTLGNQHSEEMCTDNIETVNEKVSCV
MsrA conf: confirmation of bovine MsrA inhibitors; shares compounds with MsrA inh; purified bovine MsrA, absorbance read-out; inhibition, % at 15.5 µM; 2,300 tested, 41% active; AID 651822;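 also: coupled to thioredoxin reductase with NADPH and selenocystamine and DMSO as substrate; 0% = vehicle only and 100% = full effect of reference inhibitor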
An asterisk follows results filed as active; / = no result given. Hits are enriched below; roughly 4.4% of the tested compounds scored in any of these assays. Rule as the data show it, unless noted: active = inhibition above about 4.5%; inactive = the rest.

SMILES	AI-2 QS modul	TbMetRS inhib	MsrA inh	MsrA act	AHR activator	m5-HT2A agonist	MsrA conf
CN1c2ccsc2C(O)=C(C(=S)Nc2ccc(F)c(Cl)c2)S1(=O)=O	12	-1	6.5*	-13	14	9	5.1*
O=C(COc1cc(F)ccc1[N+](=O)[O-])Nc1ccc2c(c1)OCO2	/	0	1	-5	-4	4	/
Cc1nc(/C=[N+](\[O-])C(C)(C)/C=N/O)n(O)c1C	10	-1	6.7*	-6	2	-4	4.6*
O=C(NCc1cccs1)c1cccn2c(=O)c3sccc3nc12	9	0	0	-1	29	7	/
COc1ccc(C2=NS(=O)(=O)N(C)C(C(=O)NCc3ccccn3)=C2)cc1OC	15	-1	2	-2	5	1	/
CC(=O)c1ccc(N2CCN(C(=O)C3CCCN(S(=O)(=O)c4cnc[nH]4)C3)CC2)cc1 (centres undefined)	3	-1	5.1*	-6	2	1	3
Cc1ccc(CNC(=O)c2ccc(S(=O)(=O)N3CCCCCC3)cc2)cc1	/	0	0	2	/	-2	/
CC1CCCC(C)N1C(=O)CN1C(=O)c2ccccc2S1(=O)=O (centres undefined)	/	0	1	-1	-2	1	/
COc1cccc(NC(=O)CN(C)C(=O)c2cccnc2Sc2ccc(C)c(C)c2)c1	8	0	0	-2	-3	-3	/
Cc1ccc(/C=N\Nc2cn[nH]c(=O)c2Cl)cc1	18	-1	7.8*	-6	2	-3	6.6*
CC(=O)Nc1ccc(C=NNC(=O)c2ccc(NS(=O)(=O)c3cccs3)cc2)cc1	/	0	4.8*	-4	0	5	7.1*
O=C1CC(C(=O)O)S/C(=N\N=C\c2ccc(Br)cc2)N1 (centres undefined)	-1	-1	4.9*	-16	1	0	3
CC(CN1CCOCC1)OC(=O)/C=C/c1ccccc1 (centres undefined)	23	-1	0	-11	0	-3	/
O=c1oc2ccccc2cc1-c1nc2ccccc2o1	20	-2	5.2*	-18	16	-4	4
O=C(COC(=O)c1cc(=O)[nH]c2ccccc12)NCc1ccccc1Cl	/	0	0	-3	7	2	/
Cc1ccc(C(=O)OCC(=O)NC2CCCC(C)C2C)cc1S(=O)(=O)N1CCCCC1 (centres undefined)	/	0	0	-3	-2	-1	/
COc1ccc2nc(NC(=S)N(C)C)sc2c1	21	0	6.3*	-3	-10	-7	4
Cc1ccc(OCC(=O)NNC(=O)c2cc(S(=O)(=O)N(C)C)ccc2N2CCCC2)cc1	/	0	2	-1	/	-2	/
N#Cc1ccccc1OCC(=O)NC(N)=O	24	0	-1	-1	7	0	/
CCN(CC)S(=O)(=O)c1ccc(N/N=C/c2cccnc2)nc1	16	1	5.8*	-5	16	-2	4.7*
Cn1c(SCC(=O)N2CCCCC2)nc2c([nH]c3ccccc32)c1=O	10	0	1	3	45	1	/
O=C(Nc1cccc(OC(F)(F)F)c1)c1cccc2c(-c3cccnc3)coc12	/	0	/	-7	/	3	/
COc1ccc(C2=NS(=O)(=O)N(C)C(C(=O)NC3CCCCC3)=C2)cc1	16	-1	3	-10	4	5	/
CC1=CC(=C(C#N)C#N)C=C(C)N1CCN1CCN(C(=O)Nc2cccc(Cl)c2)CC1	19	0	5.0*	-3	1	-2	4.6*
Cn1cccc1CN1CCC[C@]2(N[C@H](c3ccc(C(F)(F)F)cc3)[C@@H]3C(=O)N(Cc4ccccc4)C(=O)[C@@H]32)C1=O	/	-1	-1	5	/	-3	/
SMILES	AI-2 QS modul	TbMetRS inhib	MsrA inh	MsrA act	AHR activator	m5-HT2A agonist	MsrA conf
COc1ccc(CC(=O)N/N=C/C=C/c2ccc3c(c2)OCO3)cc1OC	9	0	5.9*	-6	18	3	4
O=[N+]([O-])c1c(Cl)cc(Cl)cc1Cl	/	/	0	/	/	/	/
CCNc1nnc(SCC(=O)NC2CCCCCC2)s1	/	0	-1	-4	/	5	/
COc1ccc(/C=C/c2c(-c3ccc(OC)cc3)oc(=O)c3cc(OC)c(OC)cc23)cc1	/	0	1	-4	7	2	/
CCN(c1ccccc1)c1nc2nonc2nc1NCCO	-3	3	13*	-4	1	2	9.4*
CCOC(=O)N/N=C\C=C\c1ccc2c(c1)OCO2	23	0	7.3*	-5	49*	1	4.7*
C/C(=N\N=C1\NC(=O)C(CC(=O)Nc2ccc(Cl)cc2)S1)c1ccco1 (centres undefined)	2	0	4.8*	-5	6	-2	4.8*
O=C(O)c1ccc(N/N=C/c2c(F)cccc2Cl)cc1	-79*	0	6.5*	-6	-3	-1	4
O=C(COC(=O)Cc1ccsc1)Nc1ccc(Cl)cn1	/	0	1	-1	1	-11	/
Cc1ccc(C)c(Nc2nc3ccccc3n3cnnc23)c1	13	0	11*	-3	46	1	6.7*
CCC(=O)N/N=C/c1ccc(-c2ccc(Cl)cc2)o1	11	-1	4.8*	-4	17	0	4
C=CCn1c(SCC(=O)Nc2cc(C)on2)nnc1C1COc2ccccc2O1 (centres undefined)	26	0	0	-2	4	-1	/
N#Cc1cc(C#N)c(N2CCN(c3ccccn3)CC2)nc1N	1	-1	4.7*	-2	6	-1	3
COC(=O)N1C[C@H](OCc2cn(-c3cc(Cl)cc(Cl)c3)nn2)[C@H](OCc2cn(-c3cc(Cl)cc(Cl)c3)nn2)C[C@@H]1c1ccccc1Br	/	/	-1	/	/	/	/
C[C@H](O)[C@@H]1CN2CCc3ccc(-c4ccc5c(c4)OCO5)cc3[C@@H]2C[C@@H]1N(C)C(=O)NC1CCCCC1	/	/	1	/	/	/	/
COc1ccc2cc(C(=O)N/N=C/c3cc(OC)c(OC)c(OC)c3)[nH]c2c1	29	0	5.8*	-8	28	4	6.4*
CCNC(=O)N1CCN(c2ccc(N3CCN(Cc4ccccc4)[C@H](C)C3)c(C)c2)[C@H](C)C1	/	/	-1	/	/	/	/
N#Cc1c(SCc2ccccc2)nc(N2CCOCC2)c2c1CCCC2	/	0	14*	-3	4	-8	10*
Cn1c(=O)c2c(SCc3cccnc3)nc(CC(C)(C)C)nc2n(C)c1=O	14	0	0	0	2	-4	/
O=C(COC(=O)C1=NN(c2ccccc2)C(=O)CC1)Nc1ccc([N+](=O)[O-])cc1C(F)(F)F	/	0	12*	-2	13	14	11*
O=C(N=Nc1c(O)[nH]c2ccccc12)c1ccc(CN2CCOCC2)cc1	15	0	6.1*	2	1	-2	3
CCN(CC)c1ccc(/C=N/NC(=O)Cc2ccc(OC)c(OC)c2)cc1	-1	0	5.2*	-7	11	0	2
COc1cc2cc(C(=O)N/N=C/c3ccc(F)cc3)[nH]c2cc1OC	19	0	4.8*	-4	31	0	6.0*
